According to paper PMC3668520 (FEBS Open Bio, 2013):

Legend:
FLAG-tagged human EBI2 = FLAG-tagged human EBI2 (Homo sapiens, UniProt P32249); assay: [35S]GTPγS binding to membranes from CHO cells stably expressing EBI2; assay type: biochemical
In short: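 Membranes from CHO Flp-In cells stably expressing M1-FLAG-EBI2 or pcDNA5 (10 μg) were incubated 30 min with ligands and 1 nM [35S]GTPγS. WGA SPA beads (2.8 mg/mL) were then added for 30 min, followed by centrifugation and scintillation counting. Nonspecific binding was defined with 40 μM unlabelled GTPγS. Inhibition was run at 1 nM 7α,25-OHC. Agonist curves were run at 0, 100 nM, 1 μM and 10 μM antagonist. Kd and slope come from Schild regression (x-intercept). Three independent experiments.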

[1] = test system: B cells isolated from wt and EBI2-overexpressing C57BL/6 mice; assay: Ex vivo B cell chemotaxis; assay type: cell-based, mouse
In short: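 B cells came from wt and EBI2-overexpressing C57BL/6 mice. 7α,25-OHC and/or test compound was placed in the lower chamber, and 200,000 cells went onto 5 μm-pore filters. After 5 h at 37 °C, migrated cells were quantified by CellTiterGlo luminescence. Agonist response is expressed as chemotactic index (four experiments). Inhibition was tested on EBI2-overexpressing cells with 0.1 nM 7α,25-OHC, relative to agonist alone (three experiments).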

[2] = test system: FLAG-tagged human EBI2 (ERK1/2 phosphorylation); assay: ERK1/2 phosphorylation in CHO cells stably expressing EBI2; assay type: cell-based; conditions: 10 min, read-out: EC50, ERK1/2 activation
[3] = test system: FLAG-tagged human EBI2 (p38 phosphorylation); assay: p38 phosphorylation in CHO cells stably expressing EBI2; assay type: cell-based; conditions: serum-starved CHO EBI2 cells; ptx-sensitive
EBI2 = conditions: at 5 μM; ref PubChem BioAssay ID: 651636; cited from earlier work

Chain of FLAG-tagged human EBI2 (P32249 whole entry): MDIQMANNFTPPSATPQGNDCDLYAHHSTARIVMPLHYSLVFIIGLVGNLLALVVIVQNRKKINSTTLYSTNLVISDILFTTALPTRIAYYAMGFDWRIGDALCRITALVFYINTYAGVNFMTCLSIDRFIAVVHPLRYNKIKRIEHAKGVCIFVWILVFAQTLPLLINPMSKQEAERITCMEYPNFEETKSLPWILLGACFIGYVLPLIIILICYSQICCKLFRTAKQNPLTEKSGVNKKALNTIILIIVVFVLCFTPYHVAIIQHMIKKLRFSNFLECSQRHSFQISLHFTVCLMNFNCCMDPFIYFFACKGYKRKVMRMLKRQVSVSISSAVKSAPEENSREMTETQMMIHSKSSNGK

| SMILES | EC50 (FLAG-tagged human EBI2) [nM] | EC50 ([1]; Mus musculus, B-cell, read-out: EC50, chemotaxis) [nM] | Concentration at which chemotaxis peaked ([1]; both wt and EBI2-OE B cells) [nM] | EC50 [2] [nM] | p38 activation [3] | Suppression of 7α,25-OHC-induced β-arrestin recruitment (EBI2) |
| --- | --- | --- | --- | --- | --- | --- |
| C[C@H](CCCC(C)(C)O)[C@H]1CC[C@H]2[C@@H]3[C@H](O)C=C4C[C@@H](O)CC[C@]4(C)[C@H]3CC[C@]12C [7α,25-OHC, 7α,25-dihydroxycholesterol] | 1 | 0.1 | 1 | 3 | dose-dependently activated |  |
| O=C(/C=C/c1ccc(Cl)cc1)N1CCN(c2c(Cl)cccc2[N+](=O)[O-])CC1 [CID: 5804570] |  |  |  |  |  | best compound |
